Results of several laboratories.
Each line is one published result; the experiments were not run side by side.
Target: Calcium/calmodulin-dependent protein kinase type 1D (CAMK1D, Homo sapiens, UniProt Q8IU85)

SMILES | observed | technique | tested at | remaining binding [%]
COc1ccc2c(c1)O[C@@H](c1ccc(OC)c(OC)c1)C[C@H]2NC(=O)C1(c2ccc3c(c2)OC(F)(F)O3)CC1 | cell-free assay | competition with immobilised ligand | 1 µM | 94
O=C(c1ccc(Nc2ncc(Cl)c(-c3ccc(Cl)s3)n2)cc1)N1CCC(N2CCCC2)CC1 | binding | competition with immobilised ligand | 1 µM | 22
CN(C)c1ncc(F)c(-c2cnn3ncccc23)n1 | binding |  | 1 µM | 78
Nc1ncc2c(n1)-c1c([nH]c3ccc(C#CC4CC4)cc13)CCCC2 | binding | competition with immobilised ligand | 1 µM | 100
Cn1nc(C(=O)NCc2ccc(C(=O)O)cc2)cc1-c1ccc2[nH]ccc2c1 | cell-free assay | competition with immobilised ligand | 0.1 µM | 95
O=C(Nc1c[nH]nc1C(=O)NC1CCNCC1)c1cc(F)cc(F)c1 | binding | competition with immobilised ligand | 1 µM | 100
c1cnn2ncc(-c3ccnc(N4CCC45COC5)n3)c2c1 | binding |  | 1 µM | 89
CN([C@@H]1CCc2c(CC(=O)O)c3cc(S(C)(=O)=O)ccc3n2C1)S(=O)(=O)c1ccc(F)cc1 | cell-free assay | competition with immobilised ligand | 1 µM | 99
C[C@H]1CCN(c2nccc(-c3cnn4ncccc34)n2)C1 | binding |  | 1 µM | 95
O=C(N1CCS(=O)(=O)CC1)N1C[C@H](c2ccc(OC(F)(F)F)cc2)C[C@H](c2nc(C3CC3)no2)C1 | cell-free assay | competition with immobilised ligand | 1 µM | 91
CCN1CCN(Cc2ccc(C(=O)Nc3ccc(C)c(Oc4ccc5c(c4)CC(=O)N5)c3)cc2C(F)(F)F)CC1 | binding | competition with immobilised ligand | 1 µM | 52
O=C(NCCCN1CCOCC1)c1ccc(Nc2nccc(-c3cc4ccccc4s3)n2)cc1 | binding | competition with immobilised ligand | 1 µM | 48
C[C@@H](c1ccc(-n2cnc3c(N)ncnc32)cc1)N1CCc2nn(C)c(Cc3ccccc3)c2C1=O | binding | competition with immobilised ligand | 0.1 µM | 95
O=C(O)[C@H]1[C@H](Cn2nnc3ccccc3c2=O)CC[C@@H]1C(=O)c1ccc(OCCC2CCOCC2)cc1 | cell-free assay | competition with immobilised ligand | 1 µM | 96
N[C@@H]1CCN(c2nccc(-c3cnn4ncccc34)n2)C1 | binding |  | 1 µM | 100
C=CC(=O)N1CCC(C(=O)NCC(=O)N2CCN(c3nc(-c4cnc(N)nc4C(F)F)nc(N4CCOCC4)n3)CC2)CC1 | binding | competition with immobilised ligand | 1 µM | 100
c1cncc(-c2cccc(Nc3nccc(NC4CCCCC4)n3)c2)c1 | binding | competition with immobilised ligand | 10 µM | 72
F[C@@H]1CCN(c2nccc(-c3cnn4ncccc34)n2)C1 | binding |  | 1 µM | 100
O=C(NCCCN1CCOCC1)c1ccc(Nc2ncc(Cl)c(-c3ccc(Cl)s3)n2)cc1 | binding | competition with immobilised ligand | 1 µM | 44
COc1cnc(Nc2cccc(S(N)(=O)=O)c2)nc1N1CCN(c2ccccc2)CC1 | binding | competition with immobilised ligand | 1 µM | 100
CC1CCCN1c1nccc(-c2cnn3ncccc23)n1 (stereo not shown) | binding |  | 1 µM | 100
Cc1nc(C2CCN(C(=O)c3ccc(OC(F)(F)F)cc3N)CC2)c2ncc(N3CCN(C)CC3)cc2n1 | cell-free assay | competition with immobilised ligand | 1 µM | 100
